Results taken from publication PMC7729281 (Biochemistry, 2020).
Where “and” joins values, the source holds several entries; their conditions need not be identical. Identical values can stand only once.

Columns and labels:
h12-LOX [1] = target: T1, h12-LOX (Homo sapiens, UniProt P18054); assay: Product analysis of h12-LOX reactions; assay type: biochemical; conditions: h12-LOX + 1 μM 14S-HpDHA, 60 min, pH 8.0, ambient O2
T1 sequence (P18054 1-663): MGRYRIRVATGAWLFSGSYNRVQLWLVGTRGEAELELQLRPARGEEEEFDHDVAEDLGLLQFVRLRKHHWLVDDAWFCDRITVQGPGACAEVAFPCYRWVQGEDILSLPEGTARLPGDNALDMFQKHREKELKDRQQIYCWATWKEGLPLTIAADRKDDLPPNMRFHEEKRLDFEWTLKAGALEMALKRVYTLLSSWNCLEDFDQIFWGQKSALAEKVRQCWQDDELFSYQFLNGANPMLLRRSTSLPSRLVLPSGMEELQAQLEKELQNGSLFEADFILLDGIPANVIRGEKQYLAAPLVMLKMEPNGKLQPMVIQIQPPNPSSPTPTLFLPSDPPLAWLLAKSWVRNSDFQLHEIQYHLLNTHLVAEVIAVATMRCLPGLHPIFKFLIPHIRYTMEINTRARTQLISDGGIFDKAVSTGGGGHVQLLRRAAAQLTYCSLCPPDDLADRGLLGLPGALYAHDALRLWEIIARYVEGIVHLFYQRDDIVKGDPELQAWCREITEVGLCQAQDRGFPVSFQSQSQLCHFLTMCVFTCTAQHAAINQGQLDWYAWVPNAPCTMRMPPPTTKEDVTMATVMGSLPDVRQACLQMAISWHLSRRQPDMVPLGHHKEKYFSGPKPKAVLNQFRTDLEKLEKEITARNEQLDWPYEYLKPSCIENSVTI
Procedure, shortened: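 h15-LOX-1 (0.125 μM, pH 7.5) or h12-LOX (0.300 μM, pH 8.0) was reacted in 25 mM HEPES at room temperature under ambient O2. Substrates were 10 μM DHA for 1 min (monitored at 234 nm) or 1 μM 14S-HpDHA for 20 min (h15-LOX-1) or 1 h (h12-LOX) (monitored at 270 nm). Reactions were quenched with acetic acid, spiked with d5-maresin-1, extracted into DCM and background-subtracted against a no-enzyme control. Split samples were run with or without trimethyl phosphite reduction. Products were identified by C18 LC-MS/MS (qTOF), N = 3.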

h12-LOX [2] = target: T1, h12-LOX; assay: Allosteric modulation of 14S-HpDHA epoxidation by h12-LOX; assay type: biochemical; conditions: 14S-HpDHA titrated 1 to 50 μM, 76% at start
Procedure, shortened: (§1)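 Recombinant human h15-LOX-1 (0.125 μM, 25 mM HEPES pH 7.5, 20 min) or h12-LOX (0.3 μM, pH 8.0, 1 h) reacted at room temperature with 1 μM 14S-HpDHA while oxylipin modulator was titrated (1–100 μM), or with 14S-HpDHA varied alone (1–50 μM). Products were reduced and analysed by LC-MS. Dehydration (epoxide) versus oxygenation product percentages were calculated, N = 3.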

h15-LOX-1 [3] = target: T2, h15-LOX-1 (Homo sapiens, UniProt P16050); assay: Allosteric modulation of 14S-HpDHA epoxidation by h15-LOX-1; assay type: biochemical
T2 sequence (P16050 1-662): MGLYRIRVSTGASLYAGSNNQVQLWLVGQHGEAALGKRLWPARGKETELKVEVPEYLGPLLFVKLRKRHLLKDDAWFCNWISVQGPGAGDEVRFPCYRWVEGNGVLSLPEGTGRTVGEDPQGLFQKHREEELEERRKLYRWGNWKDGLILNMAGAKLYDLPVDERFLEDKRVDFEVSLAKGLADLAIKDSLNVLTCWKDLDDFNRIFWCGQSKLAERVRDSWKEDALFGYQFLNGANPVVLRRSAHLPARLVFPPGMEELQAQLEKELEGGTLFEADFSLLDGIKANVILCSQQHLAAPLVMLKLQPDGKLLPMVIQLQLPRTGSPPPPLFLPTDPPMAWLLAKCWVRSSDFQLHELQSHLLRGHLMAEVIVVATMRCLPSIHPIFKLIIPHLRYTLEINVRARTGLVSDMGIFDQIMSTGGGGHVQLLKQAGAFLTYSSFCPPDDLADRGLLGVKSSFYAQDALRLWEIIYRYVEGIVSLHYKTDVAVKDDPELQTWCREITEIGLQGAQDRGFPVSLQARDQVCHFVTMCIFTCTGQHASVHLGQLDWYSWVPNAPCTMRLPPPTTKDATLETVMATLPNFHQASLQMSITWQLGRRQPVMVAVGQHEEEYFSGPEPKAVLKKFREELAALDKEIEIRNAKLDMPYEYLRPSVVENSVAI
Procedure, shortened: as §1

h15-LOX-2 = target: T3, h15-LOX-2 (Homo sapiens, UniProt O15296); assay: Steady-state kinetics of h15-LOX-2 with 14S-HpDHA; assay type: biochemical; conditions: various 14S-HpDHA concentrations
T3 sequence (O15296 1-676): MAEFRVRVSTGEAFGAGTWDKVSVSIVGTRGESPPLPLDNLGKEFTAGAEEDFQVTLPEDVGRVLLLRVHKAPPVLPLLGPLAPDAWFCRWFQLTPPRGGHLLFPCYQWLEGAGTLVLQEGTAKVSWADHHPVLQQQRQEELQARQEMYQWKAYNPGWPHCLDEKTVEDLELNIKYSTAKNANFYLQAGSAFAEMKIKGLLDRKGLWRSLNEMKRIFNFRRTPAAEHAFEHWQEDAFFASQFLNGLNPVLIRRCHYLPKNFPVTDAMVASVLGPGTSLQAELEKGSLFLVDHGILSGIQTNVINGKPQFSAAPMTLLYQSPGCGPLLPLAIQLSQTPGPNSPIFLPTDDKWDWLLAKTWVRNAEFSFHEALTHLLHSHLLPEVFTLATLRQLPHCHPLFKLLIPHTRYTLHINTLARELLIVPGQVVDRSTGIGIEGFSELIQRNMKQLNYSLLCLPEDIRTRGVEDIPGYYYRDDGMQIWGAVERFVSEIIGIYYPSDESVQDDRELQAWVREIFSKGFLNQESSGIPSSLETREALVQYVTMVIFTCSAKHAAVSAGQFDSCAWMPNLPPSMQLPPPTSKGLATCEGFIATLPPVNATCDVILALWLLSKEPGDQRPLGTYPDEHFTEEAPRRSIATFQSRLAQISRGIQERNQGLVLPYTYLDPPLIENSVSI
Procedure, shortened: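 Reactions were run in a quartz cuvette containing 2 mL of 25 mM HEPES, pH 7.5, at room temperature, with 14S-HpDHA at various concentrations. The 14S-HpDHA stock was quantified at 234 nm in methanol (ε 27 000 M−1 cm−1). Product formation was followed by absorbance at 270 nm (ε 37 000 M−1 cm−1), with triplicate reactions.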

h15-LOX-1 [4] = target: T2, h15-LOX-1; assay: Steady-state kinetics of h15-LOX-1
[5] = h15-LOX-1 + substrate, 25 mM HEPES pH 7.5, RT

CC/C=C\C/C=C\C[C@@H](/C=C/C=C\C/C=C\C/C=C\CCC(=O)O)OO [14S-HpDHA, 14S-hydroperoxy-4Z,7Z,10Z,12E,16Z,19Z-docosahexaenoic acid]
product profile: 7S,14S-EZE-diHpDHA (h12-LOX [1]): 12% and 12 ± 2%
product profile: 13S,14S-epoxy-DHA (detected as 7S/R,14S-EEE-diHDHA) (h12-LOX [1]): 76% and 76 ± 11%
product profile: 14S,20-diHpDHA (h12-LOX [1]): 13% and 13 ± 9%
epoxidation product at end of titration (h12-LOX [2]): 19%
7S,14S-EZE-diHDHA (oxygenation product) (h15-LOX-1 [3]; h15-LOX-1, 14S-HpDHA at high concentration (50 μM)): 76 ± 0.5%
7R/S,14S-EEE-diHDHA (epoxide degradation product) (h15-LOX-1 [3]; h15-LOX-1, 14S-HpDHA at low concentration (1 μM)): 71 ± 11%
reaction with h15-LOX-2 (h15-LOX-2): not to react
kcat (h15-LOX-1 [4]; h15-LOX-1): 2e+06 ± 40000 M⁻¹ s⁻¹
13S,14S-epoxy-DHA biosynthetic flux (h15-LOX-1 [4]; h15-LOX-1 + 14S-HpDHA, B.F. = kcat/KM * % product): 0.078
Km (h15-LOX-1 [4]; [5]): 18 ± 1 µM
kcat (h15-LOX-1 [4]; [5]): 2.0 ± 0.04 s⁻¹
fold difference of kcat/KM (h15-LOX-1 [4]; h15-LOX-1, kcat/KM of enzyme with DHA set to 1 (Table 5)): −3.2
kcat of h15-LOX-1 greater than that of h12-LOX (h15-LOX-1 [4]; substrate 14S-HpDHA): ~10 fold
